Data set [1] in a line: Half life in mouse hepatic microsomes at 1 uM in presence of NADPH by LC-MS/MS method. In kind it is ADME, Microsome. As to conditions: liver microsomes. The gist of the method: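 Compound incubated with mouse liver microsomes; half-life (T1/2, min) of the compound reported as a measure of metabolic stability.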
Data set [2] deals with Serine/threonine-protein kinase pim-1 (Homo sapiens, UniProt P11309). The experiment in a line: Inhibition of recombinant full length His-tagged human PIM1 expressed in baculovirus expression system by Z'-Lyte assay. The gist of the method:
(§1)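 IC50 against PIM1, PIM2, BTK and BMX determined with Z′-Lyte kinase activity assays.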

For data set [3], the target named is T1, Cytoplasmic tyrosine-protein kinase BMX (Homo sapiens, UniProt P51813).
T1 sequence (P51813 whole entry): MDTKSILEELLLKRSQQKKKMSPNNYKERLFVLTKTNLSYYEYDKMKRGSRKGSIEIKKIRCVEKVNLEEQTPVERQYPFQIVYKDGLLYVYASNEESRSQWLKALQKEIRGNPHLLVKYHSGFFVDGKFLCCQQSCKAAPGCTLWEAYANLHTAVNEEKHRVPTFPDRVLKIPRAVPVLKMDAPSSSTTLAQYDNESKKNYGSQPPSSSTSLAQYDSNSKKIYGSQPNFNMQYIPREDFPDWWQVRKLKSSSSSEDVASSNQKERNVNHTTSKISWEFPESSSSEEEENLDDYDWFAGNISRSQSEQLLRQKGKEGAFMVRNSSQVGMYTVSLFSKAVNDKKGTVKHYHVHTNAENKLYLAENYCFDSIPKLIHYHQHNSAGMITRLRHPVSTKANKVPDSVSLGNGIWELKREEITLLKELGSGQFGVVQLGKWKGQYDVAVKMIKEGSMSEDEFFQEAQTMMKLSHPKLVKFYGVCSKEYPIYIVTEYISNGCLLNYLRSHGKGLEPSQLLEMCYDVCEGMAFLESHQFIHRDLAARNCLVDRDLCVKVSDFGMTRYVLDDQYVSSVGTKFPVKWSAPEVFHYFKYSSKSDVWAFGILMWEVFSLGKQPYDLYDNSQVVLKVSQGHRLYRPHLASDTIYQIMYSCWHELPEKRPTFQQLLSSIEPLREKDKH
Nature of the data set: Inhibition of recombinant full length His-tagged human BMX cytoplasmic domain expressed in baculovirus expression system by Z'-Lyte assay. The gist of the method:
as §1

The nature of data set [4]: Tmax in Swiss albino mouse at 10 mg/kg, ip by LC/MS/MS method. The following applies: in vivo. In kind it is ADME, organism-based. The gist of the method:
(§2)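 Mouse pharmacokinetics after intravenous, oral or intraperitoneal dosing; plasma parameters derived were T1/2, Tmax, Cmax, AUClast, AUCinf, clearance, Vss and oral bioavailability F.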

The nature of data set [5]: Tmax in Swiss albino mouse at 10 mg/kg, po by LC/MS/MS method. In kind it is ADME, organism-based. As to conditions: in vivo. The gist of the method:
as §2

In data set [6] the target is Epithelial discoidin domain-containing receptor 1 (Homo sapiens, UniProt Q08345). The experiment in a line: Inhibition of GST-tagged human DDR1 catalytic domain (440 to 876 residues) expressed in baculovirus expression system by LanthaScreen assay. The gist of the method: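 IC50 against DDR1 and DDR2 determined with LanthaScreen binding assays.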
(In general: TR-FRET usually uses a lanthanide donor and a delayed reading to cut background.)

Data set [7] can be described thus: Selectivity index, ratio of CC50 for cytotoxicity against human HuH7 to IC90 for antiviral activity against Dengue virus serotype 2 strain New Guinea C infected in HuH7 cells. The gist of the method:
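Huh7 cells infected with DENV2, then treated across a concentration range. At 24 h, cell viability was measured, and secreted infectious virus was titrated by focus-forming assay. CC50 (50% cytotoxicity) and IC90 (1-log10 reduction in infectious progeny) were fitted by non-linear regression. Experimental duplicates, n ≥ 2 repeats.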

Data set [8] can be described thus: AUC (infinity) in Swiss albino mouse at 50 mg/kg, ip by LC/MS/MS method. In kind it is ADME, organism-based. Further details: dose 50 mg/kg, time infinity, route intraperitoneal. As to conditions: in vivo.
Data set [9] in a line: AUClast in Swiss albino mouse at 50 mg/kg, ip by LC/MS/MS method. In kind it is ADME, organism-based. The following applies: in vivo. Details: dose 50 mg/kg, route intraperitoneal, time 0 - last.

Structures are written as SMILES.

As usually defined, the half-life is how long it takes for the measured level to halve. One may read the IC50 as the concentration needed to halve the response being measured. One may read the Tmax as the time from dosing to the highest level. The AUC(0-inf) is total exposure, with the tail of the curve extrapolated. As a reminder, the AUC(0-t) is the area under the concentration-time curve up to a stated or last time point. Low values mean low exposure, high ones high exposure.

Sequence of Epithelial discoidin domain-containing receptor 1 (Q08345 whole entry, the tested form may be a part): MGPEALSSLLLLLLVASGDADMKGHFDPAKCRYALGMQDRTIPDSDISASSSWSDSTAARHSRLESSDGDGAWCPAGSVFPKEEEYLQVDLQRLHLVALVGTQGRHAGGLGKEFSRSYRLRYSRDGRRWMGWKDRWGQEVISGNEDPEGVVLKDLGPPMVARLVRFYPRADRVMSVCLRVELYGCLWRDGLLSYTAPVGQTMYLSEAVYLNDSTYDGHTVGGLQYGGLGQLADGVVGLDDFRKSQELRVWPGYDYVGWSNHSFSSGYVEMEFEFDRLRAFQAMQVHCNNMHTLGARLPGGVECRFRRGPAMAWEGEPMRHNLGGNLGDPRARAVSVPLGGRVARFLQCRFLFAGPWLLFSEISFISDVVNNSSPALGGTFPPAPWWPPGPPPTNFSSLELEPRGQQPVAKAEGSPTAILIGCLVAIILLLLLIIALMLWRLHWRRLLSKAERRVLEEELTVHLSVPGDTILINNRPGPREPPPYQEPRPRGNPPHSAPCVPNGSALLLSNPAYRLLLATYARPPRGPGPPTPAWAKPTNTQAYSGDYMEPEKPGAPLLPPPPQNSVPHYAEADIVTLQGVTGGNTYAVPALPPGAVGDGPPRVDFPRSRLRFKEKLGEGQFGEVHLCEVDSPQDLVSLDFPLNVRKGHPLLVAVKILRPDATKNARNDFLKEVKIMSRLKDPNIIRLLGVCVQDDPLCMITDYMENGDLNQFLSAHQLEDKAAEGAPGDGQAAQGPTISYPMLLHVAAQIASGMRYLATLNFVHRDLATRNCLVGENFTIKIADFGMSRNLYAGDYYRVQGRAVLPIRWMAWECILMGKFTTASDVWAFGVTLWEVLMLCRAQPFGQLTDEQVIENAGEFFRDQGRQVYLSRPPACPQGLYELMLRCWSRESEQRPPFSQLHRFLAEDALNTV
Sequence of Serine/threonine-protein kinase pim-1 (P11309 whole entry): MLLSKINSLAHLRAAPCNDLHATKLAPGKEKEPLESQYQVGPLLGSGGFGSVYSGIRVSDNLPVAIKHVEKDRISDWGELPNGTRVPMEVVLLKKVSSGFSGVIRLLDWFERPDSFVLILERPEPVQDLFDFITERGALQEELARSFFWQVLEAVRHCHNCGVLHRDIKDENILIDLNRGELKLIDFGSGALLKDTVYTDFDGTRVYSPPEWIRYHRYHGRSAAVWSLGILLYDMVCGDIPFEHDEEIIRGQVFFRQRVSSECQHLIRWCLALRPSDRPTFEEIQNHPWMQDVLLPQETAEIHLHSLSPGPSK

Turning to `Cc1ccc(-n2c(=O)ccc3ccc4ccc(-c5cnn(C)c5)cc4c32)cc1NC(=O)/C=C/CN(C)C`, the half-life at 1 µM in data set [1] is 15.6 min. For the same compound, the IC50 was found to be 1.79 µM in [2], 2.42 µM in data set [3] and 5.02 µM in data set [6]. For the same compound, the Tmax in data set [4] came out at 15 min; in [5], 60 min. The “Selectivity Index” value in data set [7] was 35. For the same compound, the AUC(0-inf) in data set [8] came out at 8550 ng·h/mL. For the same compound, the AUC(0-t) in data set [9] was 8220 ng·h/mL.

The values are drawn from ChEMBL document CHEMBL4041550, “Structure-Activity Relationship Study of QL47: A Broad-Spectrum Antiviral Agent” (ACS Med Chem Lett, 2017).
